Assay [1] concerns the target T1, Sphingosine 1-phosphate receptor 4 (Homo sapiens, UniProt O95977).
T1 sequence (O95977 whole entry): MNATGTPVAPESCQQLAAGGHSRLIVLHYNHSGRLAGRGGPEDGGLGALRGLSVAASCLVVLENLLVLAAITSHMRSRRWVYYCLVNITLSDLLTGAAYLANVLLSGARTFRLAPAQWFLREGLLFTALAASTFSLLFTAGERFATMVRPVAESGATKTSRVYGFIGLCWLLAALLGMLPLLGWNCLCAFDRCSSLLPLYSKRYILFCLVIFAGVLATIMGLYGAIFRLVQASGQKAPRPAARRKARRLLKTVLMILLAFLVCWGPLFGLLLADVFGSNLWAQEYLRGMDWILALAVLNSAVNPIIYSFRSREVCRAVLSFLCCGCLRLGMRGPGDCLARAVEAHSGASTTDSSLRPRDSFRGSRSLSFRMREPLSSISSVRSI
As to the kind of experiment: In vitro binding affinity towards human Sphingosine 1-phosphate receptor 4 expressed in HEK293T cells was determined using [gamma-35S]-GTP as radioligand. The format is cell-based, HEK-293T. The essentials:
(§1)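 Membranes (5 µg) from HEK293T cells expressing the relevant human S1P receptor plus G-protein, incubated in GTP-binding buffer (HEPES 50 mM, NaCl 100 mM, MgCl2 5 mM, pH 7.5) with 5 µg saponin, 10 µM GDP, 0.1 nM [γ-35S]GTP and test lipid. Incubation was 30 min at 30°C. Bound label was separated by GF/C filtration and scintillation counted. EC50 is the mean of three experiments.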

The target in assay [2] is T2, Sphingosine 1-phosphate receptor 3 (Homo sapiens, UniProt Q99500). As to the kind of experiment: In vitro binding affinity towards human Sphingosine 1-phosphate receptor 3 expressed in HEK293T cells was determined using [gamma-35S]-GTP as radioligand; na denotes not active. The note with it: hek-293t. In kind it is cell-based. The essentials:
as §1

The target in assay [3] is T3, Sphingosine 1-phosphate receptor 5 (Homo sapiens, UniProt Q9H228). As to the kind of experiment: In vitro binding affinity towards human Sphingosine 1-phosphate receptor 5 expressed in HEK293T cells was determined using [gamma-35S]-GTP as radioligand; na denotes not active. The format is cell-based. The conditions noted are these: hek-293t. An outline of the steps:
as §1

Assay [4] has as its target Sphingosine 1-phosphate receptor 2 (Homo sapiens, UniProt O95136). The assay can be described thus: In vitro binding affinity towards human Sphingosine 1-phosphate receptor 2 expressed in HEK293T cells was determined using [gamma-35S]-GTP as radioligand; na denotes not active. The format is cell-based. The note with it: hek-293t. The essentials:
as §1

In assay [5] the target is T4, Sphingosine 1-phosphate receptor 1 (Homo sapiens, UniProt P21453). As to the kind of experiment: In vitro binding affinity towards human Sphingosine 1-phosphate receptor 1 expressed in HEK293T cells was determined using [gamma-35S]-GTP as radioligand; partial agonist. In kind it is cell-based, HEK-293T. An outline of the steps:
as §1

Assay [6] addresses T3, Sphingosine 1-phosphate receptor 5. As to the kind of experiment: In vitro binding affinity towards human Sphingosine 1-phosphate receptor 5 expressed in HEK293T cells was determined using [gamma-35S]-GTP as radioligand; partial agonist. The format is cell-based, HEK-293T. The essentials: as §1
Assay [7] addresses T2, Sphingosine 1-phosphate receptor 3. The assay can be described thus: In vitro binding affinity towards human Sphingosine 1-phosphate receptor 3 expressed in HEK293T cells was determined using [gamma-35S]-GTP as radioligand. The format is cell-based, HEK-293T.
The target of assay [8] is T4, Sphingosine 1-phosphate receptor 1. As to the kind of experiment: In vitro binding affinity towards human Sphingosine 1-phosphate receptor 1 expressed in HEK293T cells was determined using [gamma-35S]-GTP as radioligand. In kind it is cell-based, HEK-293T.

The structures appear in SMILES notation.

Sphingosine 1-phosphate receptor 2, sequence (O95136 whole entry): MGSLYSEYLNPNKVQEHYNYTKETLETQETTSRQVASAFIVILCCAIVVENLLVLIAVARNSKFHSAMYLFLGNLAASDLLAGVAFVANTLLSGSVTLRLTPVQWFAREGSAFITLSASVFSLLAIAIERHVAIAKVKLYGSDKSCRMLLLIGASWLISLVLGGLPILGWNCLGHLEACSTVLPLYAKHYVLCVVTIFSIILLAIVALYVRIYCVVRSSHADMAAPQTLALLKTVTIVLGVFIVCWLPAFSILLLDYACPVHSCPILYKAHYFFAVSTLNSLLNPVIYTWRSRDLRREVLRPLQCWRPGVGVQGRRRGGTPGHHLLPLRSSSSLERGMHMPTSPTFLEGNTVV
T2 sequence (Q99500 whole entry): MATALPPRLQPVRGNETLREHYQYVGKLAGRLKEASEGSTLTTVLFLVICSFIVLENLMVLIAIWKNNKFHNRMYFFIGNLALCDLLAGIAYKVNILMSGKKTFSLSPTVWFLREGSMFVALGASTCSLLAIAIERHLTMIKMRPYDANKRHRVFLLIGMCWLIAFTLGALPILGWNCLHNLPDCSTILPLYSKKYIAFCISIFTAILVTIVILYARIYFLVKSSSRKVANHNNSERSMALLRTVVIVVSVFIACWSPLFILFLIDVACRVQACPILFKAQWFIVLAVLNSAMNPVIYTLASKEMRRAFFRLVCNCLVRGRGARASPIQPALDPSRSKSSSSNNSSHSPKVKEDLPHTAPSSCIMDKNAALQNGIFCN
T4 sequence (P21453 whole entry): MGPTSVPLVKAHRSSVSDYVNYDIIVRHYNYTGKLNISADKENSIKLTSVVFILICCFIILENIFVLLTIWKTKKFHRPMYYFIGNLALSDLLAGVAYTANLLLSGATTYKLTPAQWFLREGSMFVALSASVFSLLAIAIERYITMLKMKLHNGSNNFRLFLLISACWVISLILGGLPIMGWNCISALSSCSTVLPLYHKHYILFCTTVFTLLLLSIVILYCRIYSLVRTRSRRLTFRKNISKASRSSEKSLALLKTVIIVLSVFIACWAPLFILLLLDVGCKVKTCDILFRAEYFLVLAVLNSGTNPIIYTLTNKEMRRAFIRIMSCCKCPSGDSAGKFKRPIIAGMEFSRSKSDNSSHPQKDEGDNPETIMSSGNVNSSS
T3 sequence (Q9H228 whole entry): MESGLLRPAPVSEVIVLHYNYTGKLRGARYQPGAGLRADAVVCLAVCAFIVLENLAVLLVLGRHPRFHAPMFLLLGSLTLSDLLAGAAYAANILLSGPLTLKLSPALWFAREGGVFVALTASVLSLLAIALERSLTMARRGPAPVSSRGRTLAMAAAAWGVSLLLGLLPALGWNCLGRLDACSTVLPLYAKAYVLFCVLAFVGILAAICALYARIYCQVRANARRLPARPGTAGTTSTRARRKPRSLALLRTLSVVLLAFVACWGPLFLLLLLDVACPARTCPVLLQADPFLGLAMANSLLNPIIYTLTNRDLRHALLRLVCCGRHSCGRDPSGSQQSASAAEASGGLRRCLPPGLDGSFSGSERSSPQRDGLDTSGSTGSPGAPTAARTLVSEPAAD

In general, EC50 refers to the concentration that produces a half-maximal response. Read a high EC50 as weaker potency. Consider `CCCCCCCCc1ccc2[nH]c([C@@H](N)[C@@H](C)O)nc2c1.O=C(O)C(F)(F)F`, for which the EC50 in assay [1] is 33000 nM; in assay [2], “Not Active”; in assay [3], “Not Active”; in assay [4] it was “Not Active”; in assay [5], 2900 nM.
On to `CCCCCCCCc1ccc2[nH]c([C@@H](N)[C@@H](C)OP(=O)(O)O)nc2c1.O=C(O)C(F)(F)F`, for which the 50% effective concentration (EC50) in assay [1] was 94 nM; in assay [6] it was 77 nM; in assay [2], “Not Active”; in assay [4], “Not Active”; in assay [5] it was 240 nM.
Take `CCCCCCCCc1ccc2[nH]c([C@@H](N)COP(=O)(O)O)nc2c1.COC(=O)C(F)(F)F`: the concentration for a half-maximal effect (EC50) in assay [1] is 48 nM; in assay [6] it was 6.6 nM; in assay [2], “Not Active”; in assay [4], “Not Active”; in assay [5], 37 nM.
Take `CCCCCCCCc1ccc2[nH]c([C@H](N)CO)nc2c1.O=C(O)C(F)(F)F`: the concentration giving a half-maximal response (EC50) is 1600 nM in assay [1]; 390 nM in assay [6]; “Not Active” in assay [2]; “Not Active” in assay [4]; 330 nM in assay [5].
Consider `CCCCCCCCCCCCC/C=C/[C@@H](O)[C@@H](N)COP(=O)(O)O`, for which the EC50 in assay [1] was 37 nM; in assay [7], 1.2 nM; in assay [8], 20 nM.
With `CCCCCCCCc1ccc2[nH]c([C@H](N)COP(=O)(O)O)nc2c1.COC(=O)C(F)(F)F`, the concentration giving a half-maximal response (EC50) is 36 nM in assay [1]; 8.2 nM in assay [6]; “Not Active” in assay [2]; “Not Active” in assay [4]; 21 nM in assay [5].
Regarding `CCCCCCCCc1ccc2[nH]c([C@@H](N)CO)nc2c1.O=C(O)C(F)(F)F`, the 50% effective concentration (EC50) was 4200 nM in assay [1]; 2400 nM in assay [6]; “Not Active” in assay [2]; “Not Active” in assay [4]; 2100 nM in assay [5].
With `CCCCCCCCc1ccc2[nH]c(C(C)(N)COP(=O)(O)O)nc2c1.O=C(O)C(F)(F)F` (stereo not drawn), the EC50 in assay [1] was 1200 nM; in assay [6], 370 nM; in assay [2] it was “Not Active”; in assay [4] it was “Not Active”; in assay [5] it was 1000 nM.

Values taken from ChEMBL document CHEMBL1137873, “Synthesis of benzimidazole based analogues of sphingosine-1-phosphate: discovery of potent, subtype-selective S1P4 receptor agonists” (Bioorg Med Chem Lett, 2004).
